Results on 14 molecules are retold here after ChEMBL document CHEMBL1125614, “Synthesis of 2-exo- and 2-endo-mecamylamine analogues. Structure-activity relationships for nicotinic antagonism in the central nervous system” (J Med Chem, 1991).

Each structure is given as a SMILES string. Some results are limits rather than exact numbers.

A short description of data set [1]: Partition coefficient (logP). Particulars: octanol/water. In kind it is physicochemical. Put shortly: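 Octanol-water partition coefficient, calculated (not measured) from structure by the Rekker fragment procedure.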
Data set [2] relates to Mus musculus. In words: In vivo nicotinic antagonism relative to (+/-)-exo-mecamylamine measured in mice. The class given is functional. Put shortly:
(§1)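 Mice; antagonist or saline sc 10 min before saline or nicotine ditartrate at its ED84 dose. Spontaneous activity counted in photocell cages, % depression vs saline. Tail-flick latency to heat measured 5 min after nicotine, 10-s cutoff, as % MPE. % antagonism per assay; AD50 with 95% confidence limits by Litchfield-Wilcoxon. Potency ratio = compound AD50 / racemic mecamylamine AD50; relative potency averages both assays.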

Data set [3] relates to Mus musculus. In words: In vivo nicotinic antagonism relative to (+/-)-exo-mecamylamine measured in mice; stimulant. The class given is functional, organism-based. Put shortly:
as §1

As to `CN(C)C1CC2CCC1(C)C2(C)C` (racemic), the logP in data set [1] (read-out: logP) amounted to 3.96. Also, the Relative potency in the data set with Mus musculus [2] was found to be 10.5.
On to `CNC1C2CCC(C2)C1(C)C` (racemic), for which, in data set [1] (read-out: logP), the logP stood at 3.01. The same molecule returned a Relative potency in the data set on Mus musculus [2] of 1.2.
`CNC1C2CCC(C2)C1C` (racemic): the logP in data set [1] (read-out: logP) worked out at 2.49. The molecule also had a Relative potency in the data set with Mus musculus [2] of 18.1.
The matching figures for `CNC1CC2CCC1(C)C2(C)C` (racemic): 3.53 and 8.6.
As to `CNC1CC2CCC1C2` (racemic), the logP in data set [1] (read-out: logP) was 1.97. The same molecule had a Relative potency with Mus musculus [2] of over 40.
The matching figures for `CN(C)C1(C)C2CCC(C2)C1(C)C` (racemic) [DIMECAMINE]: 3.96 and 1.5.
With `CCNC1C2CCC(C2)C1c1ccccc1` (racemic) [FENCAMFAMIN], the logP in data set [1] (read-out: logP) amounted to 4.15. The Relative potency result with Mus musculus [3] is given as “Stimulant”.
As for `CNC1(C)C2CCC(C2)C1(C)C` (racemic) [MECAMYLAMINE], in data set [1], the logP was 3.53. The molecule also displayed a Relative potency in the data set on Mus musculus [2] of 1.
With `CN[C@@H]1C2(C)CCC(C2)C1(C)C` (single isomer, unassigned; (+)), in the data set with Mus musculus [2], the Relative potency is given as 1.2.
As for `CN[C@H]1C2(C)CCC(C2)C1(C)C` (single isomer, unassigned; (+)), in the data set with Mus musculus [2], the Relative potency came to 1.9.
The same measure, in the same setting: to `CNC1(C)C2CCC(C2)C1(C)C` (single isomer, unassigned; (+)) [MECAMYLAMINE] belongs 3.
For the molecule `CN[C@@H]1C2(C)CCC(C2)C1(C)C` (single isomer, unassigned; (-)), in data set [1] (read-out: logP), the logP was determined as 3.53. Further, the Relative potency in the data set on Mus musculus [2] was found to be 1.7.
The matching figures for `CN[C@H]1C2(C)CCC(C2)C1(C)C` (single isomer, unassigned; (-)): 3.53 and 6.2.
With `CNC1(C)C2CCC(C2)C1(C)C` (single isomer, unassigned; (-)) [MECAMYLAMINE], the Relative potency in the data set on Mus musculus [2] was 1.4.
